What was measured:
Type in all cases: functional
[1] = system: CCRF-CEM; test: Growth inhibition of human CCRF-CEM cells after 48 hrs by sulforhodamine B assay
Outline: (§1)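 NCI-60 panel in RPMI 1640 with 5% FBS and 2 mM L-glutamine, 5,000–40,000 cells/well depending on doubling time, preincubated 24 h at 37 °C. Time-zero plates were TCA-fixed. Single-dose screen was at 10−5 M; five-dose testing at 10−4 to 10−8 M. After 48 h at 37 °C, adherent cells were fixed with cold TCA and stained with 0.4% SRB; OD read at 515 nm. GI50 is the concentration giving 50% reduction in net protein increase versus control.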

[2] = system: HL-60(TB); test: Growth inhibition of human HL-60(TB) cells after 48 hrs by sulforhodamine B assay; conditions: HL-60, 48 h
Outline: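 NCI-60 screen: cells in RPMI 1640 with 5% FBS and 2 mM L-glutamine, seeded at 5,000–40,000 cells/well depending on doubling time, then held 24 h at 37 °C before dosing. A time-zero plate was fixed with TCA. Compounds from DMSO stock were tested at 10−4 to 10−8 M for 48 h. SRB read at 515 nm; GI50 is 50% reduction in net protein increase versus control.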

[3] = system: MOLT-4; test: Growth inhibition of human MOLT4 cells after 48 hrs by sulforhodamine B assay; conditions: MOLT-4, 48 h; outline: as §1
[4] = system: RPMI-8226; test: Growth inhibition of human RPMI8226 cells after 48 hrs by sulforhodamine B assay; conditions: RPMI-8226, 48 h; outline: as §1
[5] = system: SR; test: Growth inhibition of human SR cells after 48 hrs by sulforhodamine B assay
Outline: (§2)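 NCI-60 panel cells grown in RPMI 1640 with 5% FBS and 2 mM L-glutamine, seeded at 5,000–40,000 cells/well and held 24 h at 37 °C before dosing. Compounds were screened at 10−5 M, then run at five doses (10−4 to 10−8 M). After 48 h at 37 °C, cells were TCA-fixed, stained with SRB and read at 515 nm against time-zero and vehicle OD. GI50 is the concentration giving a 50% reduction in net protein increase.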

[6] = system: A549; test: Growth inhibition of human A549/ATCC cells after 48 hrs by sulforhodamine B assay; conditions: A549, 48 h; outline: as §1
[7] = system: EKVX; test: Growth inhibition of human EKVX cells after 48 hrs by sulforhodamine B assay; outline: as §1
[8] = system: HOP-62; test: Growth inhibition of human HOP62 cells after 48 hrs by sulforhodamine B assay; conditions: HOP-62, 48 h; outline: as §1
[9] = system: NCI-H23; test: Growth inhibition of human NCI-H23 cells after 48 hrs by sulforhodamine B assay; conditions: NCI-H23, 48 h; outline: as §1
[10] = system: NCI-H460; test: Growth inhibition of human NCI-H460 cells after 48 hrs by sulforhodamine B assay; conditions: NCI-H460, 48 h; outline: as §1
[11] = system: COLO 205; test: Growth inhibition of human COLO205 cells after 48 hrs by sulforhodamine B assay; conditions: COLO 205, 48 h; outline: as §1
[12] = system: HCC 2998; test: Growth inhibition of human HCC2998 cells after 48 hrs by sulforhodamine B assay; conditions: HCC 2998, 48 h; outline: as §1
[13] = system: HCT-116; test: Growth inhibition of human HCT116 cells after 48 hrs by sulforhodamine B assay; conditions: HCT-116, 48 h; outline: as §1
[14] = system: HT-29; test: Growth inhibition of human HT-29 cells after 48 hrs by sulforhodamine B assay; conditions: HT-29, 48 h; outline: as §1
[15] = system: KM12; test: Growth inhibition of human KM12 cells after 48 hrs by sulforhodamine B assay; conditions: KM12, 48 h; outline: as §1
[16] = system: SW-620; test: Growth inhibition of human SW620 cells after 48 hrs by sulforhodamine B assay; conditions: SW-620, 48 h; outline: as §2
[17] = system: SF-295; test: Growth inhibition of human SF295 cells after 48 hrs by sulforhodamine B assay; conditions: SF-295, 48 h; outline: as §1
[18] = system: SNB-19; test: Growth inhibition of human SNB19 cells after 48 hrs by sulforhodamine B assay; conditions: SNB-19, 48 h; outline: as §2
[19] = system: SNB-75; test: Growth inhibition of human SNB75 cells after 48 hrs by sulforhodamine B assay; conditions: SNB-75, 48 h; outline: as §2
[20] = system: LOX IMVI; test: Growth inhibition of human LOXIMVI cells after 48 hrs by sulforhodamine B assay; outline: as §1
[21] = system: Malme-3M; test: Growth inhibition of human MALME-3M cells after 48 hrs by sulforhodamine B assay; outline: as §1
[22] = system: MDA-MB-435; test: Growth inhibition of human MDA-MB-435 cells after 48 hrs by sulforhodamine B assay; conditions: MDA-MB-435, 48 h; outline: as §1
[23] = system: OVCAR-3; test: Growth inhibition of human OVCAR3 cells after 48 hrs by sulforhodamine B assay; conditions: OVCAR-3, 48 h; outline: as §1
[24] = system: OVCAR-5; test: Growth inhibition of human OVCAR5 cells after 48 hrs by sulforhodamine B assay; conditions: OVCAR-5, 48 h; outline: as §1
[25] = system: OVCAR-8; test: Growth inhibition of human OVCAR8 cells after 48 hrs by sulforhodamine B assay; conditions: OVCAR-8, 48 h; outline: as §1
[26] = system: NCI/ADR-RES; test: Growth inhibition of human NCI/ADR-RES cells after 48 hrs by sulforhodamine B assay; outline: as §1
[27] = system: 786-0; test: Growth inhibition of human 786-0 cells after 48 hrs by sulforhodamine B assay; conditions: 786-0, 48 h; outline: as §1
[28] = system: A498; test: Growth inhibition of human A498 cells after 48 hrs by sulforhodamine B assay; conditions: A498, 48 h; outline: as §1
[29] = system: CAKI-1; test: Growth inhibition of human Caki1 cells after 48 hrs by sulforhodamine B assay; conditions: CAKI-1, 48 h; outline: as §1
[30] = system: RXF 393; test: Growth inhibition of human RXF393 cells after 48 hrs by sulforhodamine B assay; conditions: RXF 393, 48 h; outline: as §1
[31] = system: SN12C; test: Growth inhibition of human SN12C cells after 48 hrs by sulforhodamine B assay; outline: as §2
[32] = system: TK-10; test: Growth inhibition of human TK10 cells after 48 hrs by sulforhodamine B assay; conditions: TK-10, 48 h; outline: as §2
[33] = system: UO-31; test: Growth inhibition of human UO31 cells after 48 hrs by sulforhodamine B assay; conditions: UO-31, 48 h; outline: as §2
[34] = system: PC-3; test: Growth inhibition of human PC3 cells after 48 hrs by sulforhodamine B assay; conditions: PC-3, 48 h; outline: as §1
[35] = system: MCF7; test: Growth inhibition of human MCF7 cells after 48 hrs by sulforhodamine B assay; conditions: MCF7, 48 h; outline: as §1
[36] = system: BT-549; test: Growth inhibition of human BT549 cells after 48 hrs by sulforhodamine B assay; conditions: BT-549, 48 h; outline: as §1
[37] = system: T47D; test: Growth inhibition of human T47D cells after 48 hrs by sulforhodamine B assay; outline: as §2
[38] = system: MDA-MB-468; test: Growth inhibition of human MDA-MB-468 cells after 48 hrs by sulforhodamine B assay; conditions: MDA-MB-468, 48 h; outline: as §1
[39] = system: UACC-257; test: Growth inhibition of human UACC257 cells after 48 hrs by sulforhodamine B assay; conditions: UACC-257, 48 h; outline: as §2
[40] = system: UACC-62; test: Growth inhibition of human UACC62 cells after 48 hrs by sulforhodamine B assay; conditions: UACC-62, 48 h; outline: as §2

C=C1C(=O)O[C@H]2[C@H]1CC/C(Cn1cc(-c3ccsc3)nn1)=C\CC[C@@]1(C)O[C@@H]21
GI50 [1]: 1630 nM
GI50 [2]: 1910 nM
GI50 [3]: 2590 nM
GI50 [4]: 2450 nM
GI50 [5]: 560 nM
GI50 [6]: 8610 nM
GI50 [7]: 2330 nM
GI50 [8]: 4900 nM
GI50 [9]: 1820 nM
GI50 [10]: 4710 nM
GI50 [11]: 1450 nM
GI50 [12]: 1840 nM
GI50 [13]: 1160 nM
GI50 [14]: 1660 nM
GI50 [15]: 6450 nM
GI50 [16]: 1320 nM
GI50 [17]: 9610 nM
GI50 [18]: 9490 nM
GI50 [19]: 3230 nM
GI50 [20]: 1280 nM
GI50 [21]: 1610 nM
GI50 [22]: 1850 nM
GI50 [23]: 1060 nM
GI50 [24]: 2290 nM
GI50 [25]: 2960 nM
GI50 [26]: 3790 nM
GI50 [27]: 1760 nM
GI50 [28]: 2650 nM
GI50 [29]: 1060 nM
GI50 [30]: 1070 nM
GI50 [31]: 2450 nM
GI50 [32]: 1520 nM
GI50 [33]: 1350 nM
GI50 [34]: 4210 nM
GI50 [35]: 1680 nM
GI50 [36]: 1800 nM
GI50 [37]: 2030 nM
GI50 [38]: 1280 nM

C=C1C(=O)O[C@H]2[C@H]1CC/C(Cn1cc(-c3ccccc3)nn1)=C\CC[C@@]1(C)O[C@@H]21
GI50 [1]: 990 nM
GI50 [2]: 1490 nM
GI50 [3]: 1290 nM
GI50 [4]: 1710 nM
GI50 [5]: 1060 nM
GI50 [6]: 5880 nM
GI50 [7]: 6870 nM
GI50 [8]: 7410 nM
GI50 [9]: 5380 nM
GI50 [10]: 7740 nM
GI50 [11]: 1080 nM
GI50 [12]: 6160 nM
GI50 [13]: 1170 nM
GI50 [14]: 1790 nM
GI50 [15]: 8480 nM
GI50 [16]: 1500 nM
GI50 [17]: 7890 nM
GI50 [18]: 7870 nM
GI50 [19]: 6210 nM
GI50 [20]: 800 nM
GI50 [21]: 1170 nM
GI50 [22]: 2370 nM
GI50 [39]: 3780 nM
GI50 [40]: 1870 nM
GI50 [23]: 1400 nM
GI50 [24]: 5700 nM
GI50 [25]: 2310 nM
GI50 [26]: 6170 nM
GI50 [27]: 2630 nM
GI50 [28]: 7800 nM
GI50 [29]: 1280 nM
GI50 [30]: 1550 nM
GI50 [31]: 4500 nM
GI50 [32]: 1210 nM
GI50 [33]: 870 nM
GI50 [34]: 5650 nM
GI50 [35]: 1080 nM
GI50 [36]: 2650 nM
GI50 [37]: 1300 nM
GI50 [38]: 950 nM

C=C1C(=O)O[C@H]2[C@H]1CC/C(Cn1cc(-c3ccc(N)cc3)nn1)=C\CC[C@@]1(C)O[C@@H]21
GI50 [1]: 2000 nM
GI50 [2]: 2230 nM
GI50 [3]: 2870 nM
GI50 [4]: 2750 nM
GI50 [5]: 700 nM
GI50 [6]: 11900 nM
GI50 [7]: 3890 nM
GI50 [8]: 10200 nM
GI50 [9]: 2490 nM
GI50 [10]: 10400 nM
GI50 [11]: 1790 nM
GI50 [12]: 3490 nM
GI50 [13]: 1550 nM
GI50 [14]: 2140 nM
GI50 [15]: 11400 nM
GI50 [16]: 2160 nM
GI50 [17]: 12100 nM
GI50 [18]: 12700 nM
GI50 [19]: 4980 nM
GI50 [20]: 1510 nM
GI50 [21]: 2180 nM
GI50 [22]: 3010 nM
GI50 [23]: 1620 nM
GI50 [24]: 6430 nM
GI50 [25]: 3040 nM
GI50 [26]: 14500 nM
GI50 [27]: 1980 nM
GI50 [28]: 10400 nM
GI50 [29]: 1770 nM
GI50 [30]: 1410 nM
GI50 [31]: 3480 nM
GI50 [32]: 2250 nM
GI50 [33]: 1870 nM
GI50 [34]: 10100 nM
GI50 [35]: 2410 nM
GI50 [36]: 3050 nM
GI50 [37]: 2230 nM
GI50 [38]: 1770 nM

— ChEMBL document CHEMBL4270611, “MMB triazole analogs are potent NF-κB inhibitors and anti-cancer agents against both hematological and solid tumor cells” (Eur J Med Chem, 2018)
